Measured values taken from ChEMBL document CHEMBL1132283, “Further studies on the Dmt-Tic pharmacophore: hydrophobic substituents at the C-terminus endow delta antagonists to manifest mu agonism or mu antagonism” (J Med Chem, 1999).
Where a SMILES comes first, the peptide text is derived from it. [ ]: non-standard residue; d: D form. The star is where a group is joined. Dmt = Cc1cc(O)cc(C)c1C[C@H](N)C(=O)O; Tic = O=C(O)[C@@H]1Cc2ccccc2CN1; NHtBu = CC(C)(C)N*

species on record: Mus musculus; experiment: Antagonistic functional bioactivity against delta-receptor from mouse vas deferens(MVD).; conditions: not given

| Structure (SMILES) | EC50 | Ke |
| --- | --- | --- |
| Cc1cc(O)cc(C)c1C[C@H](N)C(=O)N1Cc2ccccc2C[C@H]1C(=O)NC12C[C@H]3C[C@@H](C1)C[C@@H](C2)C3 | 870 nM | >10000 nM |
| Cc1cc(O)cc(C)c1C[C@@H](C(=O)N1Cc2ccccc2C[C@@H]1C(=O)NC12C[C@H]3C[C@@H](C1)C[C@@H](C2)C3)N(C)C |  | 128 nM |
| Cc1cc(O)cc(C)c1C[C@@H](C(=O)N1Cc2ccccc2C[C@H]1C(=O)O)N1CCCC1 |  | 121 nM |
| Cc1cc(O)cc(C)c1C[C@H](N)C(=O)N1Cc2ccccc2C[C@@H]1C(=O)NC12C[C@H]3C[C@@H](C1)C[C@@H](C2)C3 |  | >10000 nM |
| Cc1cc(O)cc(C)c1C[C@@H](C(=O)N1Cc2ccccc2C[C@H]1C(=O)NC12C[C@H]3C[C@@H](C1)C[C@@H](C2)C3)N(C)C |  | 0.87 nM |
| CNC(=O)[C@H](C)NC(=O)[C@@H]1Cc2ccccc2CN1C(=O)[C@@H](N)Cc1c(C)cc(O)cc1C (H-[Dmt]-[Tic]-Ala-NHMe) | 1290 nM |  |
| Cc1cc(O)cc(C)c1C[C@H](N)C(=O)N1Cc2ccccc2C[C@H]1C(=O)NC(C)(C)C (H-[Dmt]-[Tic]-NHtBu) |  | 1.74 nM |
| Cc1cc(O)cc(C)c1C[C@H](N)C(=O)N1Cc2ccccc2C[C@H]1C(=O)N[C@@H](C)C(=O)NC(C)(C)C (H-[Dmt]-[Tic]-Ala-NHtBu) |  | 0.69 nM |
| CNC(=O)[C@@H]1Cc2ccccc2CN1C(=O)[C@H](Cc1c(C)cc(O)cc1C)N(C)C |  | 0.41 nM |
| Cc1cc(O)cc(C)c1C[C@@H](C(=O)N1Cc2ccccc2C[C@H]1C(=O)O)N1CCCCC1 |  | 49 nM |

same assay, conditions: read-out: pA2 (converted)

| Structure (SMILES) | Kb |
| --- | --- |
| Cc1cc(O)cc(C)c1C[C@@H](C(=O)N1Cc2ccccc2C[C@@H]1C(=O)NC12C[C@H]3C[C@@H](C1)C[C@@H](C2)C3)N(C)C | 123 nM |
| Cc1cc(O)cc(C)c1C[C@@H](C(=O)N1Cc2ccccc2C[C@H]1C(=O)O)N1CCCC1 | 126 nM |
| Cc1cc(O)cc(C)c1C[C@@H](C(=O)N1Cc2ccccc2C[C@H]1C(=O)NC12C[C@H]3C[C@@H](C1)C[C@@H](C2)C3)N(C)C | 0.871 nM |
| Cc1cc(O)cc(C)c1C[C@H](N)C(=O)N1Cc2ccccc2C[C@H]1C(=O)NC(C)(C)C (H-[Dmt]-[Tic]-NHtBu) | 5.75 nM |
| Cc1cc(O)cc(C)c1C[C@H](N)C(=O)N1Cc2ccccc2C[C@H]1C(=O)N[C@@H](C)C(=O)NC(C)(C)C (H-[Dmt]-[Tic]-Ala-NHtBu) | 0.692 nM |
| CNC(=O)[C@@H]1Cc2ccccc2CN1C(=O)[C@H](Cc1c(C)cc(O)cc1C)N(C)C | 0.407 nM |
| Cc1cc(O)cc(C)c1C[C@@H](C(=O)N1Cc2ccccc2C[C@H]1C(=O)O)N1CCCCC1 | 49 nM |

target: T1, Opioid receptors; mu & delta (Rattus norvegicus) (UniProt P33533+P33535); experiment: Agonist activity ratio (Ki of mu receptors compared to Ki of delta receptors).; assay type: functional; conditions: not given
T1 sequence (P33533 whole entry, looked up): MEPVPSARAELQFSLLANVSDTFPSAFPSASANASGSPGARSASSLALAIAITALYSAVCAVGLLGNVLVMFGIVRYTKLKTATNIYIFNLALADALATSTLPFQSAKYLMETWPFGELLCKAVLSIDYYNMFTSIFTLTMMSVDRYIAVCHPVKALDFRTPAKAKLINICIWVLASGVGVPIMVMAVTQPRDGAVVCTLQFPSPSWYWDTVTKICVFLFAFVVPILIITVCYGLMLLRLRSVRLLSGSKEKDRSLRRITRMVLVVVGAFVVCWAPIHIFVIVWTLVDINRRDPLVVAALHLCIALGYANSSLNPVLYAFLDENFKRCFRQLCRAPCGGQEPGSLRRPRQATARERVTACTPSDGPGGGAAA
T1 sequence (P33535 whole entry, looked up): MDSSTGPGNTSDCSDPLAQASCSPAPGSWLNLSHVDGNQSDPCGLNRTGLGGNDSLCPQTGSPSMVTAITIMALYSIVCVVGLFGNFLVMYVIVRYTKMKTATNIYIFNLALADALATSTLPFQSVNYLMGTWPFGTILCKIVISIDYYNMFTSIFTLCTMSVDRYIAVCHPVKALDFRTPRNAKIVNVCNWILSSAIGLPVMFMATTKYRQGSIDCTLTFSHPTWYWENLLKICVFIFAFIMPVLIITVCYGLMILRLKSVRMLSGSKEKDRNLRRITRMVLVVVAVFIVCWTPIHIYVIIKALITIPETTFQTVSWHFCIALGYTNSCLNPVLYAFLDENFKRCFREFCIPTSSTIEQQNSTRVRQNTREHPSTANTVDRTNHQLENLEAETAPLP

| Structure (SMILES) | Ratio |
| --- | --- |
| Cc1cc(O)cc(C)c1C[C@H](N)C(=O)N1Cc2ccccc2C[C@H]1C(=O)NC12C[C@H]3C[C@@H](C1)C[C@@H](C2)C3 | 3 |
| Cc1cc(O)cc(C)c1C[C@@H](C(=O)N1Cc2ccccc2C[C@@H]1C(=O)NC12C[C@H]3C[C@@H](C1)C[C@@H](C2)C3)N(C)C | 0.36 |
| Cc1cc(O)cc(C)c1C[C@@H](C(=O)N1Cc2ccccc2C[C@H]1C(=O)O)N1CCCC1 | 502 |
| Cc1cc(O)cc(C)c1C[C@H](N)C(=O)N1Cc2ccccc2C[C@@H]1C(=O)NC12C[C@H]3C[C@@H](C1)C[C@@H](C2)C3 | 0.01 |
| Cc1cc(O)cc(C)c1C[C@@H](C(=O)N1Cc2ccccc2C[C@H]1C(=O)NC12C[C@H]3C[C@@H](C1)C[C@@H](C2)C3)N(C)C | 7 |
| CNC(=O)[C@H](C)NC(=O)[C@@H]1Cc2ccccc2CN1C(=O)[C@@H](N)Cc1c(C)cc(O)cc1C (H-[Dmt]-[Tic]-Ala-NHMe) | 100 |
| Cc1cc(O)cc(C)c1C[C@H](N)C(=O)N1Cc2ccccc2C[C@H]1C(=O)NC(C)(C)C (H-[Dmt]-[Tic]-NHtBu) | 14 |
| Cc1cc(O)cc(C)c1C[C@H](N)C(=O)N1Cc2ccccc2C[C@H]1C(=O)N[C@@H](C)C(=O)NC(C)(C)C (H-[Dmt]-[Tic]-Ala-NHtBu) | 61 |
| CNC(=O)[C@@H]1Cc2ccccc2CN1C(=O)[C@H](Cc1c(C)cc(O)cc1C)N(C)C | 669 |
| Cc1cc(O)cc(C)c1C[C@@H](C(=O)N1Cc2ccccc2C[C@H]1C(=O)O)N1CCCCC1 | 1730 |

target: T2, Delta-type opioid receptor (Rattus norvegicus, UniProt P33533); experiment: Binding affinity at Opioid receptor delta 1 from rat brain synaptosomal preparations by H-Dmt-Tic-OH displacement.; conditions: not given
T2 sequence (P33533 whole entry): as the sequence (P33533 whole entry, looked up) above

| Structure (SMILES) | Ki |
| --- | --- |
| Cc1cc(O)cc(C)c1C[C@H](N)C(=O)N1Cc2ccccc2C[C@H]1C(=O)NC12C[C@H]3C[C@@H](C1)C[C@@H](C2)C3 | 1.01 nM |
| Cc1cc(O)cc(C)c1C[C@@H](C(=O)N1Cc2ccccc2C[C@@H]1C(=O)NC12C[C@H]3C[C@@H](C1)C[C@@H](C2)C3)N(C)C | 120 nM |
| Cc1cc(O)cc(C)c1C[C@H](N)C(=O)N1Cc2ccccc2C[C@@H]1C(=O)NC12C[C@H]3C[C@@H](C1)C[C@@H](C2)C3 | 70.3 nM |
| Cc1cc(O)cc(C)c1C[C@@H](C(=O)N1Cc2ccccc2C[C@H]1C(=O)NC12C[C@H]3C[C@@H](C1)C[C@@H](C2)C3)N(C)C | 0.12 nM |

species on record: Cavia porcellus; experiment: Antagonistic functional bioactivity against […]-receptor from guinea pig ileum(GPI).; conditions: not given

| Structure (SMILES) | EC50 | Ke |
| --- | --- | --- |
| Cc1cc(O)cc(C)c1C[C@H](N)C(=O)N1Cc2ccccc2C[C@H]1C(=O)NC12C[C@H]3C[C@@H](C1)C[C@@H](C2)C3 | 36 nM |  |
| Cc1cc(O)cc(C)c1C[C@@H](C(=O)N1Cc2ccccc2C[C@@H]1C(=O)NC12C[C@H]3C[C@@H](C1)C[C@@H](C2)C3)N(C)C | 4480 nM |  |
| Cc1cc(O)cc(C)c1C[C@@H](C(=O)N1Cc2ccccc2C[C@H]1C(=O)O)N1CCCC1 | > 10000 nM |  |
| Cc1cc(O)cc(C)c1C[C@H](N)C(=O)N1Cc2ccccc2C[C@@H]1C(=O)NC12C[C@H]3C[C@@H](C1)C[C@@H](C2)C3 | 1680 nM |  |
| Cc1cc(O)cc(C)c1C[C@@H](C(=O)N1Cc2ccccc2C[C@H]1C(=O)NC12C[C@H]3C[C@@H](C1)C[C@@H](C2)C3)N(C)C | 16 nM |  |
| CNC(=O)[C@H](C)NC(=O)[C@@H]1Cc2ccccc2CN1C(=O)[C@@H](N)Cc1c(C)cc(O)cc1C (H-[Dmt]-[Tic]-Ala-NHMe) | 290 nM |  |
| Cc1cc(O)cc(C)c1C[C@H](N)C(=O)N1Cc2ccccc2C[C@H]1C(=O)NC(C)(C)C (H-[Dmt]-[Tic]-NHtBu) | 1040 nM |  |
| Cc1cc(O)cc(C)c1C[C@H](N)C(=O)N1Cc2ccccc2C[C@H]1C(=O)N[C@@H](C)C(=O)NC(C)(C)C (H-[Dmt]-[Tic]-Ala-NHtBu) | > 10000 nM |  |
| CNC(=O)[C@@H]1Cc2ccccc2CN1C(=O)[C@H](Cc1c(C)cc(O)cc1C)N(C)C | > 10000 nM | 0.39 nM |
| Cc1cc(O)cc(C)c1C[C@@H](C(=O)N1Cc2ccccc2C[C@H]1C(=O)O)N1CCCCC1 | > 10000 nM |  |

same assay, conditions: read-out: pA2 (converted)

| Structure (SMILES) | Kb |
| --- | --- |
| Cc1cc(O)cc(C)c1C[C@H](N)C(=O)N1Cc2ccccc2C[C@H]1C(=O)N[C@@H](C)C(=O)NC(C)(C)C (H-[Dmt]-[Tic]-Ala-NHtBu) | 174 nM |
| CNC(=O)[C@@H]1Cc2ccccc2CN1C(=O)[C@H](Cc1c(C)cc(O)cc1C)N(C)C | 389 nM |

target: T2, Delta-type opioid receptor; experiment: Binding affinity at Opioid receptor delta 1 from rat brain synaptosomal preparations by [3H]N,N-(Me)2-Dmt-Tic-OH displacement.; conditions: not given
Outline: (§1)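 Nonspecific binding was set with 2 μM unlabeled peptide, followed by GF/C filtration. Duplicates at 5–9 doses, ≥3 preparations; Ki by Cheng–Prusoff, mean ± SEM.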

| Structure (SMILES) | Ki |
| --- | --- |
| Cc1cc(O)cc(C)c1C[C@H](N)C(=O)N1Cc2ccccc2C[C@H]1C(=O)NC12C[C@H]3C[C@@H](C1)C[C@@H](C2)C3 | 0.26 nM |
| Cc1cc(O)cc(C)c1C[C@@H](C(=O)N1Cc2ccccc2C[C@@H]1C(=O)NC12C[C@H]3C[C@@H](C1)C[C@@H](C2)C3)N(C)C | 140 nM |
| Cc1cc(O)cc(C)c1C[C@H](N)C(=O)N1Cc2ccccc2C[C@@H]1C(=O)NC12C[C@H]3C[C@@H](C1)C[C@@H](C2)C3 | 24.5 nM |
| Cc1cc(O)cc(C)c1C[C@@H](C(=O)N1Cc2ccccc2C[C@H]1C(=O)NC12C[C@H]3C[C@@H](C1)C[C@@H](C2)C3)N(C)C | 0.16 nM |

target: Mu-type opioid receptor (Rattus norvegicus, UniProt P33535); experiment: Binding affinity at Opioid receptor mu 1 from rat brain synaptosomal preparations by [3H]DAGO displacement.; conditions: not given; outline: as §1
Sequence (P33535 whole entry): as the sequence (P33535 whole entry, looked up) above

| Structure (SMILES) | Ki |
| --- | --- |
| Cc1cc(O)cc(C)c1C[C@H](N)C(=O)N1Cc2ccccc2C[C@H]1C(=O)NC12C[C@H]3C[C@@H](C1)C[C@@H](C2)C3 | 0.76 nM |
| Cc1cc(O)cc(C)c1C[C@@H](C(=O)N1Cc2ccccc2C[C@@H]1C(=O)NC12C[C@H]3C[C@@H](C1)C[C@@H](C2)C3)N(C)C | 50.5 nM |
| Cc1cc(O)cc(C)c1C[C@H](N)C(=O)N1Cc2ccccc2C[C@@H]1C(=O)NC12C[C@H]3C[C@@H](C1)C[C@@H](C2)C3 | 0.26 nM |
| Cc1cc(O)cc(C)c1C[C@@H](C(=O)N1Cc2ccccc2C[C@H]1C(=O)NC12C[C@H]3C[C@@H](C1)C[C@@H](C2)C3)N(C)C | 1.12 nM |

target: T1, Opioid receptors; mu & delta (Rattus norvegicus); experiment: Antagonistic activity ratio (Ki of mu receptors compared to Ki of delta receptors).; assay type: functional; conditions: not given

| Structure (SMILES) | Ratio |
| --- | --- |
| Cc1cc(O)cc(C)c1C[C@H](N)C(=O)N1Cc2ccccc2C[C@H]1C(=O)NC12C[C@H]3C[C@@H](C1)C[C@@H](C2)C3 | 0.8 |
| Cc1cc(O)cc(C)c1C[C@@H](C(=O)N1Cc2ccccc2C[C@@H]1C(=O)NC12C[C@H]3C[C@@H](C1)C[C@@H](C2)C3)N(C)C | 0.42 |
| Cc1cc(O)cc(C)c1C[C@@H](C(=O)N1Cc2ccccc2C[C@H]1C(=O)O)N1CCCC1 | 573 |
| Cc1cc(O)cc(C)c1C[C@H](N)C(=O)N1Cc2ccccc2C[C@@H]1C(=O)NC12C[C@H]3C[C@@H](C1)C[C@@H](C2)C3 | 0.004 |
| Cc1cc(O)cc(C)c1C[C@@H](C(=O)N1Cc2ccccc2C[C@H]1C(=O)NC12C[C@H]3C[C@@H](C1)C[C@@H](C2)C3)N(C)C | 9 |
| CNC(=O)[C@H](C)NC(=O)[C@@H]1Cc2ccccc2CN1C(=O)[C@@H](N)Cc1c(C)cc(O)cc1C (H-[Dmt]-[Tic]-Ala-NHMe) | 47 |
| Cc1cc(O)cc(C)c1C[C@H](N)C(=O)N1Cc2ccccc2C[C@H]1C(=O)NC(C)(C)C (H-[Dmt]-[Tic]-NHtBu) | 6 |
| Cc1cc(O)cc(C)c1C[C@H](N)C(=O)N1Cc2ccccc2C[C@H]1C(=O)N[C@@H](C)C(=O)NC(C)(C)C (H-[Dmt]-[Tic]-Ala-NHtBu) | 48 |
| CNC(=O)[C@@H]1Cc2ccccc2CN1C(=O)[C@H](Cc1c(C)cc(O)cc1C)N(C)C | 1270 |
| Cc1cc(O)cc(C)c1C[C@@H](C(=O)N1Cc2ccccc2C[C@H]1C(=O)O)N1CCCCC1 | 2760 |
